From PMC3913215 (Molecular microbiology, 2009)

How the values were obtained:
AgrC-I G396A = assay: β-lactamase reporter assay, AgrC-I G396A; assay type: cell-based, S. aureus; conditions: individual G-box glycine mutant; varying concentrations of synthetic AIP
AgrC-I-GFP = assay: β-lactamase reporter assay, AgrC-I-GFP; assay type: cell-based, S. aureus; conditions: C-terminal GFP fusion (Figure S2)
[1] = test system: AgrC-IHis / AgrC-ISensor, Kin; assay: β-lactamase reporter assay, activation of AgrC-IHis / AgrC-ISensor, Kin; assay type: cell-based, S. aureus; conditions: Kin combined with AgrC-IHis versus AgrC-ISensor, His
AgrC-II = conditions: background statement, no reference at the place; cited from earlier work
AgrC-I N339D = assay: β-lactamase reporter assay, AgrC-I N339D; assay type: cell-based, S. aureus; conditions: N-box mutant; varying concentrations of synthetic AIP
[2] = test system: AgrC-ISensor, His / AgrC-ISensor, Kin; assay: β-lactamase reporter assay, co-expressed AgrC-ISensor, His / AgrC-ISensor, Kin; assay type: cell-based, S. aureus
Procedure, shortened: (§1)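 Agr-deficient S. aureus RN10829 derivatives lacking AIP production, carrying a chromosomal P3-blaZ fusion and agrP2-driven plasmid agrC (compatible plasmids for co-expression), grown to mid-exponential phase in CYGP or MH broth at 37 °C with shaking. Cells were plated and given increasing synthetic AIP. β-Lactamase was read by nitrocefin initial velocity as percent maximal activation. EC50 came from a four-parameter logistic fit. Two or three replicates.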

[3] = test system: AgrC-IHis / AgrC-IΔ1-135, Kin; assay: β-lactamase reporter assay, AgrC-IHis / truncated AgrC-IΔ1-135, Kin; assay type: cell-based, S. aureus; conditions: full-length AgrC-IHis with AgrC-IΔ1-135, Kin (Figure S5B)
[4] = test system: AgrC-ISensor (T104V, S107A, S116I); conditions: mutations in second extracellular loop; ref Geisinger et al., 2008; cited from earlier work
AgrC-I G394A = assay: β-lactamase reporter assay, AgrC-I G394A; assay type: cell-based, S. aureus; conditions: individual G-box glycine mutant; varying concentrations of synthetic AIP
WT AgrC-II = assay: β-lactamase reporter assay, WT AgrC-II; assay type: cell-based, S. aureus; conditions: read-out: EC50 (no activation); P3-blaZ reporter cells, nitrocefin method
Procedure, shortened: as §1

AgrC-IHis / AgrC-IKin = assay: β-lactamase reporter assay, activation of co-expressed AgrC-IHis / AgrC-IKin; assay type: cell-based, S. aureus; conditions: co-expressed mutants
Procedure, shortened: as §1

[5] = test system: N-terminal truncations of AgrC-I; assay: β-lactamase reporter assay, N-terminally truncated AgrC-I alone; assay type: cell-based, S. aureus; conditions: two truncated sensor domains, expressed alone (Figure S5A)
AgrC-IHis (H239Q) = assay: β-lactamase reporter assay, AgrC-IHis; assay type: cell-based, S. aureus; conditions: H-box mutant; varying concentrations of synthetic AIP (Figure S1)
Procedure, shortened: as §1

AIP-I
receptor activation (AgrC-I G396A): weaker activation than that seen with AgrC-I N339D
receptor activation compared to WT (AgrC-I-GFP): only slightly decreased compared to the WT receptor
increase in activation by AIP-I [1]: approximately 30 -fold
antagonism of AgrC-II (AgrC-II): potent cross-group inhibitors
receptor activation (AgrC-I N339D): only partially reduced receptor activation
reduction in activity compared with WT sensor domains ([2]; AgrC-ISensor, His / AgrC-ISensor, Kin versus WT sensor domains): over 150 -fold
EC50 ([2]; co-expressed mutants, both sensor domains mutated): 6.1 µM
activation by AIP-I [3]: significant activity
maximal activation relative to full-length complementary pair [3]: only a third of that observed for the full-length complementary pair
reduction in sensitivity to AIP-I [4]: about 50 -fold
receptor activation (AgrC-I G394A): weaker activation than that seen with AgrC-I N339D
EC50 (WT AgrC-II): > 10 µM
maximal activity compared to WT AgrC (AgrC-IHis / AgrC-IKin): moderately reduced compared to WT AgrC
activation by AIP-I [5]: None of the resulting dimers, with two truncated sensor domains, displayed significant activity
receptor activation (AgrC-IHis (H239Q)): completely inactive
